ChEMBL document CHEMBL1125571, “Potent inhibitors of platelet aggregation based upon the Arg-Gly-Asp-Phe sequence of fibrinogen. A proposal on the nature of the binding interaction between the Asp-carboxylate of RGDX mimetics and the platelet GP IIb-IIIa receptor” (J Med Chem, 1992)

Assays:
[1] = target: T1, Integrin alpha-IIb/beta-3 (Homo sapiens, UniProt P05106+P08514); assay: Inhibition of Fibrinogen receptor binding; assay type: protein-complex assay
[2] = target: T1, Integrin alpha-IIb/beta-3; assay: Inhibition of 125 I-Fibrinogen binding to Fibrinogen receptor (inactive); assay type: protein-complex assay
[3] = target: T1, Integrin alpha-IIb/beta-3; assay: Inhibition of platelet aggregation (PRP) (inactive); assay type: functional
Summary of the method: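 Aggregation of platelets in platelet-rich plasma was induced with ADP, and inhibition of this aggregation was measured.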

[4] = target: T1, Integrin alpha-IIb/beta-3; assay: Inhibition of 125 I-Fibrinogen binding to Fibrinogen receptor; assay type: protein-complex assay

T1 sequence (P05106 27-788 limits assumed): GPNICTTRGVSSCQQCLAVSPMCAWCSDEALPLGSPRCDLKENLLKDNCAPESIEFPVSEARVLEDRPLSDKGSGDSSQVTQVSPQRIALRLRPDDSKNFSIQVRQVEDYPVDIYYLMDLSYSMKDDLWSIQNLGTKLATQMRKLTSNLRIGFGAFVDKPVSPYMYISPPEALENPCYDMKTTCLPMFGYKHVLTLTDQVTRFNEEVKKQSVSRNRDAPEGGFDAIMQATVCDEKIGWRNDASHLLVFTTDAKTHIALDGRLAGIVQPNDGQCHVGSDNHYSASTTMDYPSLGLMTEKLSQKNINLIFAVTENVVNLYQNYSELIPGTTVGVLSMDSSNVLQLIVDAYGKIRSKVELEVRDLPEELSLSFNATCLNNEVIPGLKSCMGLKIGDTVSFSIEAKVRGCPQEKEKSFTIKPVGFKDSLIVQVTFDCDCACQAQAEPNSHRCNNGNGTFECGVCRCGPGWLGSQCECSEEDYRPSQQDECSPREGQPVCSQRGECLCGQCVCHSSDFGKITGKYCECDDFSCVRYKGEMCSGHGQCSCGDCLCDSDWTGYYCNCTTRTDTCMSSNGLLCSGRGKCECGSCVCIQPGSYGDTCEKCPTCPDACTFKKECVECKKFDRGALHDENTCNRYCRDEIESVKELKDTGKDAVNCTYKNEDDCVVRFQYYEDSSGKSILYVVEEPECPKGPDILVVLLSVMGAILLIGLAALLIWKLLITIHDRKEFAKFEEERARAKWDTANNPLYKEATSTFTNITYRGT
T1 sequence (P08514 32-887 limits assumed): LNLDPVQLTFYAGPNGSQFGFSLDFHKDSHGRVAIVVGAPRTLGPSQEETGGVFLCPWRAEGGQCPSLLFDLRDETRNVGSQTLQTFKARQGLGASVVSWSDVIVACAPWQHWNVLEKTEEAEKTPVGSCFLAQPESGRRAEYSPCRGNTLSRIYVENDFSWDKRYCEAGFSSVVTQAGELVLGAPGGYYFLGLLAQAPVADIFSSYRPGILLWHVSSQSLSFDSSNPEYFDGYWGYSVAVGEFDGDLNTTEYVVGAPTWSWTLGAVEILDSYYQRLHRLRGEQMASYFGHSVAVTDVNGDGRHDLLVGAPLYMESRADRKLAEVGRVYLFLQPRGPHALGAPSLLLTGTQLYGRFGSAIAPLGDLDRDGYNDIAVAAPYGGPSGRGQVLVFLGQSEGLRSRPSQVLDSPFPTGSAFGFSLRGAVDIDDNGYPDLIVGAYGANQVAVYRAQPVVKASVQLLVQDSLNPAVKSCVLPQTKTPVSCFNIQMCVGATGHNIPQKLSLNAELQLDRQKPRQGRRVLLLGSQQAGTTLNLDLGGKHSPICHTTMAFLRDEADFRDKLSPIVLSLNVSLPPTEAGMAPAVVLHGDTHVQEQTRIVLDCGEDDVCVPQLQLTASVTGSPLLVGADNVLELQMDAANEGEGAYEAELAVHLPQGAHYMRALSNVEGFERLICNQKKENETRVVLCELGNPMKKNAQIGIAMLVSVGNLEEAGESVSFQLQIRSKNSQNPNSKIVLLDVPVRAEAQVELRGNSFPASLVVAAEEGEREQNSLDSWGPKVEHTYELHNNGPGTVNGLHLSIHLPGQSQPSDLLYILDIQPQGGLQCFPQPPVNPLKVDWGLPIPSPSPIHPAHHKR
T1 sequence (P08514 891-1039 limits assumed): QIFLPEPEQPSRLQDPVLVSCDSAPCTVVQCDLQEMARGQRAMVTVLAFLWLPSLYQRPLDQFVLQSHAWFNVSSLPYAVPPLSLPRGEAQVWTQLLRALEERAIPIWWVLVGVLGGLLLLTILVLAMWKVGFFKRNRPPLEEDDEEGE

With `N=C(N)NCCCCCCCC(=O)N[C@@H](CC(=O)O)C(=O)N[C@@H](Cc1ccccc1)C(=O)O` as the molecule, how does the IC50 [1] read?
Its IC50 is 0.6 µM.

Which IC50 [1] does the source give for `N=C(N)NCCCCCCCC(=O)N[C@@H](CC(=O)O)C(=O)NCCc1ccccc1` here?
The IC50 was 30 µM.

With `N=C(N)NCCCCCCCC(=O)N[C@@H](CC1N=NN=N1)C(=O)N[C@@H](Cc1ccccc1)C(=O)O` as the molecule, how does the IC50 [2] read?
The IC50 was “Not Active”.

And the IC50 [3]?
The IC50 was “Not Active”.

With `N=C(N)NCCCCCCCC(=O)N[C@@H](CC(=O)O)C(=O)N[C@@H](Cc1ccccc1)C1N=NN=N1` as the molecule, how does the IC50 [4] read?
The IC50 was 2000 nM.
